The record followed here is PubChem BioAssay.

The structures appear in SMILES notation. The source made the active and inactive calls.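 How the source made its calls, unless noted: active means inhibition above 20% together with a positive visual image hit; inconclusive means visual image hit but inhibition not above 20%; inactive means no visual image hit.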

Assay [1] in a line: inhibitors of TNFa-induced NFkB p65 translocation, primary screen, imaging, HUVEC, MLSMR starter and 10KST1 sets (AID 438).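 Further: compound added about 3h40 before a 20 min TNFalpha stimulation.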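 On inhibition: signal is the nuclear over cytoplasmic p65 intensity ratio per well.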 The settings on record: HUVEC TNFa-induced p65 nuclear translocation; cell count: measured here: nuclei count (cytotoxicity indicator), at 2.08 µM; inhibition: at 2 µM, stronger effect = higher value, 0% TNFa-plus-vehicle, 100% no-TNFa wells.
Assay [2] is described as follows: inhibitors of mutant huntingtin aggregation, primary screen, imaging, exon1htt(103Q)mCFP cells, high-content imaging (AID 483;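 active means visual image review flags a hit and inhibition of aggregation exceeds 20%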;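 further: compound exposure lasted 3 days before fixation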;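 on nuclei count: percent of the per-plate median nuclei count of sample wells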). The settings on record: exon1htt(103Q)mCFP cell line, aggregate imaging, at 2 µM; inhibition of aggregation: stronger effect = higher value; nuclei count: measured here: cell count, toxicity.
A short description of assay [3]: inhibitors of E-selectin induction by TNFa, primary screen, imaging, HUVEC, immunofluorescence, MLSMR starter and 10KST1 sets (AID 487;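 active means visually confirmed hit in the image check and inhibition above 20%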;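 on inhibition: signal is fraction of cell area covered by stained E-selectin grains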;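 on nuclei count: 100% = median nuclei count of all wells on the same plate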). The settings on record: HUVEC TNFalpha-induced E-selectin immunofluorescence imaging, at 2 µM; inhibition: stronger effect = higher value; nuclei count: measured here: cell number, toxicity.
Assay [4] has as its target Voltage-gated potassium channel subunit beta-2 (Rattus norvegicus) (UniProt P62483). As to the kind of experiment: KvBeta enzyme negative modulators, primary screen, biochemical, NADPH fluorescence (AID 622;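 active means fluorescence slope higher than the sample average by over 3 SD, cut at about -0.22 in these data, passing the limit was not always enough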;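 further: slope of raw intensity against log time taken from 70 to 1610 s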). The settings on record: recombinant KvBeta, 4-cyanobenzaldehyde reduction, at 10 µM, stronger effect = higher value.
Assay [5] has the same target. The experiment in a line: KvBeta positive modulators, primary screen, biochemical, NADPH fluorescence (AID 623;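 active means NADPH fluorescence slope more negative than the mean of all samples by about 3 SD, 99.7% confidence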;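 further: fluorescence intensity change per second fitted from 20 to 320 s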). The settings on record: Recombinant KvBeta, NADPH fluorescence decrease slope, 10 min; at 10 µM; stronger effect = lower value.
Assay [6] has as its target Muscarinic acetylcholine receptor M4 (Homo sapiens) (UniProt P08173). As to the kind of experiment: compounds altering M4/GIRK thallium flux, either direction, primary screen, M4 allosteric agonist project, cell-based, HEK293 M4/GIRK, BTC-AM (AID 625;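 active means fluorescence slope after compound addition differing from the mean of all tested samples at 99.7% confidence, mostly higher but some lower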;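 further: thallium influx through GIRK channels coupled to M4 in HEK293 cells with BTC-AM dye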). The settings on record: at 10 µM, actives lie on both sides. A digest of the protocol: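 assay system = HEK293 cells with M4 receptor and GIRK channels | medium = pH 7.3 thallium assay buffer | doses = 10 µM final, single point | timing = cells overnight at 37 °C, BTC-AM loading 1 h, reads 2 min total | signal = BTC-AM fluorescence, 1 Hz kinetic reads | read-out = post-addition slope, 15–24 s, of baseline-normalized fluorescence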

Assay [7] can be described thus: inhibitors of Sendai virus-induced IRF3 signaling, primary screen, TLR/RLR signaling modifier project, cell-based, Sendai virus stimulus, luciferase, 10K MLSCN set (AID 602276;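 active means inhibition at or above 50% at 10 µM; inactive means inhibition below 50%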;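 further: firefly luciferase from ISG56 promoter only with Renilla not read in this screen; 0% = Sendai virus plus DMSO and 100% = medium plus DMSO without virus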). The settings on record: HEK293 RL24 IRF3 luciferase reporter, at 10 µM, stronger effect = higher value.
Assay [8] in a line: inhibitors of poly I:C-induced TLR3 signaling, primary screen, cell-based, poly I:C stimulus, luciferase, 10K MLSCN set (AID 602277;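 active means inhibition of the reporter signal at or above 50%; inactive means inhibition below 50%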). The settings on record: HEK293-TLR3 RL24 IRF3 luciferase reporter, at 10 µM, stronger effect = higher value.

Sequence of Muscarinic acetylcholine receptor M4 (Homo sapiens) (P08173 whole entry, looked up): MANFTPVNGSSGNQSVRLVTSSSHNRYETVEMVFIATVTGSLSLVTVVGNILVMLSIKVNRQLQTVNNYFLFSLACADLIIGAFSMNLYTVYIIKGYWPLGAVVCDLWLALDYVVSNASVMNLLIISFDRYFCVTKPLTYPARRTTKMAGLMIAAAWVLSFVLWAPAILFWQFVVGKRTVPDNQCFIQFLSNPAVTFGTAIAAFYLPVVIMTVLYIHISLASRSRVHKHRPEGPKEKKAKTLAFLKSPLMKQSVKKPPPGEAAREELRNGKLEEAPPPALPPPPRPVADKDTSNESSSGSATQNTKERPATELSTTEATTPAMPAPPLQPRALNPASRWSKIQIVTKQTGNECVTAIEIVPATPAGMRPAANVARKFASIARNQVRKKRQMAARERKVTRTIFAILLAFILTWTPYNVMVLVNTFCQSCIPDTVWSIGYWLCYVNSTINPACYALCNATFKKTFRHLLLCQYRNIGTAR
Sequence of Voltage-gated potassium channel subunit beta-2 (Rattus norvegicus) (P62483 whole entry, looked up): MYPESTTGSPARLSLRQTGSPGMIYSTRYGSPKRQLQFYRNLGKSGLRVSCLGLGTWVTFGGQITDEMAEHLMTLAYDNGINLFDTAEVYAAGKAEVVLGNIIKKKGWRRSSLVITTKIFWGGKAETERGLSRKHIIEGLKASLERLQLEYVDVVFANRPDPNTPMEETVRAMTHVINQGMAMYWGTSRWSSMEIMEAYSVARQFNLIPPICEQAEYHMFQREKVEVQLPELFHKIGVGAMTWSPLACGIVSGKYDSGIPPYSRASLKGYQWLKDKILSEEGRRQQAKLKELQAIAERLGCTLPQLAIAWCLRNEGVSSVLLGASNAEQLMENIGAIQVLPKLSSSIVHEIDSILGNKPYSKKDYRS

For `O=C(Cn1nnc(-c2ccncc2)n1)Nc1ccc2c(c1)CCC2`, the cell count in assay [1] was 674. The inhibition in assay [1] is -8.6% (inactive); in assay [3], -115% (inactive); in assay [7], -0.547% (inactive); in assay [8] it was -23.3% (inactive). In addition, the inhibition of aggregation in assay [2] was 5% (inactive). The nuclei count in assay [2] came out at 89.1%; in assay [3], 140%. Besides, the fluorescence slope in assay [4] was -0.465 (inactive); in assay [6], 0.00619 (inactive). For the same compound, in assay [5], the NADPH fluorescence slope is -6.3e-05 (inactive).
As for `Cc1ccc(S(=O)(=O)N2CCN(C(=O)CN3C(=O)NC4(CCOc5ccccc54)C3=O)CC2)cc1` (centres undefined), the cell count in assay [1] was found to be 697. The inhibition in assay [1] is -3.3% (inactive); in assay [3] it was -38.5% (inactive); in assay [7] it was -12.9% (inactive); in assay [8] it was -7.58% (inactive). For the same compound, the inhibition of aggregation in assay [2] is 8.6% (inactive). The nuclei count in assay [2] was determined as 106%; in assay [3], 112%. Besides, the values for the fluorescence slope in assay [4] and in assay [6] were -0.44 (inactive) and 0.00414 (inactive), respectively. Further, the NADPH fluorescence slope in assay [5] is -0.000543 (inactive).
Consider `CCCOc1nc(N)c(C#N)c(-c2ccccc2F)c1C#N`, for which, in assay [1], the cell count was determined as 359. For the same compound, the inhibition in assay [1] was 1.2% (inactive); in assay [3], -22.8% (inactive); in assay [7], 9.25% (inactive); in assay [8], 14% (inactive). The inhibition of aggregation in assay [2] was 10.7% (inactive). Besides, the nuclei count was 98.5% in assay [2] and 99.6% in assay [3]. Moreover, the values for the fluorescence slope in assay [4] and in assay [6] were -0.547 (inactive) and 0.00463 (inactive), respectively. Further, the NADPH fluorescence slope in assay [5] is 2.2e-05 (inactive).
For `COC(=O)c1oc2ccc(Br)cc2c1NC(=O)CN1CCN(C)CC1`, the cell count in assay [1] amounted to 240. For the same compound, the inhibition in assay [1] is 6% (inactive); in assay [3] it was 30.2% (inactive); in assay [7] it was 1.64% (inactive); in assay [8], 6.76% (inactive). For the same compound, the inhibition of aggregation in assay [2] was -3.2% (inactive). Moreover, the values for the nuclei count in assay [2] and in assay [3] were 94.6% and 85.6%, respectively. The fluorescence slope was -0.589 (inactive) in assay [4] and 0.00465 (inactive) in assay [6]. Moreover, in assay [5], the NADPH fluorescence slope is 1.6e-05 (inactive).
With `O=C(C1CCC1)N1CCc2cc(S(=O)(=O)N3CCc4ccccc4C3)ccc21`, the cell count in assay [1] turned out to be 299. For the same compound, the inhibition was 0% (inactive) in assay [1], -0.1% (inactive) in assay [3], -7.83% (inactive) in assay [7] and 4.09% (inactive) in assay [8]. Also, the inhibition of aggregation in assay [2] was 8.8% (inactive). Further, the nuclei count was 113% in assay [2] and 118% in assay [3]. Besides, the results for the fluorescence slope in assay [4] and in assay [6] were -0.411 (inactive) and 0.00795 (inactive), respectively. Also, the NADPH fluorescence slope in assay [5] was 7.8e-05 (inactive).
With `CC(c1ccccc1)N1C(=O)c2ccc(C(=O)NCc3ccco3)cc2C1=O` (centres undefined), the cell count in assay [1] is 710. Also, the inhibition in assay [1] is 6.3% (inactive); in assay [3], 23.2% (inactive); in assay [7], -11.4% (inactive); in assay [8] it was 51.6% (active). Besides, the inhibition of aggregation in assay [2] was -0.8% (inactive). The results for the nuclei count in assay [2] and in assay [3] were 107% and 93.8%, respectively. Also, the fluorescence slope was -0.46 (inactive) in assay [4] and 0.00569 (inactive) in assay [6]. Besides, the NADPH fluorescence slope in assay [5] was -2.6e-05 (inactive).
On to `Cc1ccc(C)c(-n2c(Cc3cc(=O)[nH]c(=O)[nH]3)nnc2SCC(=O)NCc2ccco2)c1`, for which, in assay [1], the cell count worked out at 254. Further, the inhibition in assay [1] is -4.3% (inactive); in assay [3], 65.5% (active); in assay [7], -2% (inactive); in assay [8], 5.02% (inactive). Moreover, the inhibition of aggregation in assay [2] was -32.9% (inactive). The nuclei count stood at 74.4% in assay [2] and 64% in assay [3]. Also, the fluorescence slope in assay [4] was -0.549 (inactive); in assay [6], 0.00457 (inactive). The NADPH fluorescence slope in assay [5] was -6.1e-05 (inactive).
Turning to `O=C1CC(N2CCC(C(=O)N3CCCCC3)CC2)C(=O)N1` (centres undefined), in assay [1], the cell count stood at 349. In addition, the inhibition is 4% (inactive) in assay [1], -37.4% (inactive) in assay [3], 19.9% (inactive) in assay [7] and 16.2% (inactive) in assay [8]. The inhibition of aggregation in assay [2] is 10.7% (inactive). Also, the nuclei count turned out to be 115% in assay [2] and 148% in assay [3]. For the same compound, the fluorescence slope in assay [4] is -0.554 (inactive); in assay [6] it was 0.00558 (inactive). Further, in assay [5], the NADPH fluorescence slope is -3.8e-05 (inactive).
For the compound `c1ccc(CNC2=NCCC2)nc1`, the cell count in assay [1] came out at 414. The inhibition in assay [1] was -5.7% (inactive); in assay [3], 42.6% (inactive); in assay [7], 1.8% (inactive); in assay [8], 10.1% (inactive). Moreover, the inhibition of aggregation in assay [2] is 14.2% (inactive). Besides, the nuclei count in assay [2] came to 65.8%; in assay [3], 75.5%. The fluorescence slope in assay [4] was -0.586 (inactive); in assay [6], 0.00615 (inactive). Further, the NADPH fluorescence slope in assay [5] is -2.6e-05 (inactive).
For `N#Cc1c(N)nc(SCc2ccncc2)c(C#N)c1-c1cccs1`, in assay [1], the cell count came to 321. The inhibition in assay [1] is 10.9% (inactive); in assay [3], 13.8% (inactive); in assay [7] it was 26.1% (inactive); in assay [8], 25.1% (inactive). Also, the inhibition of aggregation in assay [2] was -2.2% (inactive). Moreover, the nuclei count in assay [2] came out at 32.8%; in assay [3], 107%. The fluorescence slope in assay [4] is -0.529 (inactive); in assay [6] it was 0.0051 (inactive). The NADPH fluorescence slope in assay [5] is -2.3e-05 (inactive).
Take `N#CC(C(=O)CCN1C(=O)C2CC=CCC2C1=O)c1nc2ccccc2[nH]1` (centres undefined): in assay [1], the cell count is 286. Also, the inhibition in assay [1] is -5.7% (inactive); in assay [3] it was -88.1% (inactive); in assay [7] it was 18.4% (inactive); in assay [8], 17.1% (inactive). Moreover, in assay [2], the inhibition of aggregation is 4.5% (inactive). Also, the figures for the nuclei count in assay [2] and in assay [3] were 93.8% and 123%, respectively. Moreover, the fluorescence slope in assay [4] was -0.524 (inactive); in assay [6] it was 0.00584 (inactive). In addition, in assay [5], the NADPH fluorescence slope is 5.4e-05 (inactive).
For the compound `COc1cc(C(=O)Nc2cc(Cl)ccc2C)c(-n2cnnn2)cc1OC`, the cell count in assay [1] is 715. Also, the inhibition in assay [1] was 8.8% (inactive); in assay [3], -62.1% (inactive); in assay [7] it was 13.5% (inactive); in assay [8], 15.4% (inactive). In addition, in assay [2], the inhibition of aggregation was 15.8% (inactive). Also, the results for the nuclei count in assay [2] and in assay [3] were 83.5% and 117%, respectively. In addition, the fluorescence slope in assay [4] was -0.474 (inactive); in assay [6], 0.00699 (inactive). Further, the NADPH fluorescence slope in assay [5] is 0.00014 (inactive).
As for `COC(=O)c1ccc(CSc2ncnc3c2nnn3-c2ccc(OC)cc2)o1`, the cell count in assay [1] is 444. Further, the inhibition is 3.3% (inactive) in assay [1], -43.8% (inactive) in assay [3], 1.55% (inactive) in assay [7] and -32.3% (inactive) in assay [8]. The inhibition of aggregation in assay [2] was -13.1% (inactive). In addition, the figures for the nuclei count in assay [2] and in assay [3] were 95% and 113%, respectively. The fluorescence slope in assay [4] is -0.577 (inactive); in assay [6], 0.00411 (inactive). Also, the NADPH fluorescence slope in assay [5] was -2.7e-05 (inactive).
For `CCC(=O)N1CCc2cc(Br)cc(S(=O)(=O)CCC(=O)NCC3CCCO3)c21` (centres undefined), in assay [1], the cell count was found to be 628. Besides, the inhibition in assay [1] was 2.7% (inactive); in assay [3], -113% (inactive); in assay [7], 11.2% (inactive); in assay [8] it was 9.46% (inactive). For the same compound, in assay [2], the inhibition of aggregation is 12.7% (inactive). The nuclei count came to 76.3% in assay [2] and 107% in assay [3]. Also, the fluorescence slope was -0.312 (inactive) in assay [4] and 0.00706 (inactive) in assay [6]. In addition, the NADPH fluorescence slope in assay [5] is -3.4e-05 (inactive).
